Experiment [1] addresses T1, Melatonin receptor type 1C (Xenopus laevis) (UniProt P49219).
T1 sequence (whole entry): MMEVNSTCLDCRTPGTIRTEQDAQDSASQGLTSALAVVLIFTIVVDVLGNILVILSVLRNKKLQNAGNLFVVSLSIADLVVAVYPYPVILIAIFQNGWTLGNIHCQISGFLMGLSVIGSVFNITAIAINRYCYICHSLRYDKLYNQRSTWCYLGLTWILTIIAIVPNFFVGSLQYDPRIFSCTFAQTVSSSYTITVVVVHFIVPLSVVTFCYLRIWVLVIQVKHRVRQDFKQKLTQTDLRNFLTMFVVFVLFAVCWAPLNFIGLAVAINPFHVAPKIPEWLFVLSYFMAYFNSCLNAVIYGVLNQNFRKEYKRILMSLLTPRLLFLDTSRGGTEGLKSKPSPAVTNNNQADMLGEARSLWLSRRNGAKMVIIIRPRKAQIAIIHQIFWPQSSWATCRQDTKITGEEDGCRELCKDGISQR
Description: Agonist activity at Melatonin receptor type 1C in Xenopus laevis melanophores assessed as induction of pigment aggregation response by microtiter plate reader based absorbance detection assay relative to melatonin. The method in brief:
(§1)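 Cultured melanophores (about 6-8 x 10³ per well) switched to 0.7 x L-15 medium with 1 mg·mL⁻¹ bovine albumin 1 h before concentration-response runs, in which pigment stays dispersed. Aggregation read as absorbance at 630 nm before and after drug, expressed as fractional change 1-(A_f/A_i). Drugs diluted fresh from 10⁻² M methanol or DMSO stocks; final solvent at most 1% v/v.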

Experiment [2] has as its target T2, Melatonin receptor type 1C (Xenopus laevis, UniProt P49219).
T2 sequence (P49219 whole entry): T1 sequence (whole entry)
In words: Agonist activity at Melatonin receptor type 1C in Xenopus laevis melanophores assessed as induction of pigment aggregation response by microtiter plate reader based absorbance detection assay. The method in brief:
as §1

Experiment [3] deals with T1, Melatonin receptor type 1C (Xenopus laevis). In words: Antagonist activity at Melatonin receptor type 1C in Xenopus laevis melanophores assessed as inhibition of melatonin-induced pigment aggregation response up to 10^-4M pre-incubated 60 mins before melatonin addition by microtiter plate reader based absorbance detection assay.
Experiment [4] has the same target. Description: Antagonist activity at Melatonin receptor type 1C in Xenopus laevis melanophores assessed as inhibition of melatonin-induced pigment aggregation response pre-incubated 60 mins before melatonin addition by microtiter plate reader based absorbance detection assay. Set-up: concentration or dose not given beside the values. The method in brief:
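Melanophores pre-equilibrated 1 h in 0.7 x L-15 medium containing 1 mg·mL⁻¹ bovine albumin. Antagonist (10⁻⁵ M) added 60 min ahead of melatonin, and melatonin concentration-response curves run with and without it. Pigment aggregation read as 630 nm absorbance change, 1-(A_f/A_i). pK_B taken as log(concentration ratio – 1) – log[antagonist]. Solvent at most 1% v/v.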

Activity calls are given as the source filed them. The rule behind the calls is not given here.

On to `COc1ccc(CNC(C)=O)cc1F`, for which, in experiment [1], the Efficacy amounted to 77%. Also, the half-maximal effective concentration (EC50) (in general, the midpoint of the concentration-response curve) in experiment [2] is 1510 nM. In addition, in experiment [3], the inhibition (commonly the percentage by which the read-out fell short of the control) was “inactive”.
Turning to `CC(=O)NCCc1c(Cc2ccccc2)[nH]c2ccccc12`, the inhibition in experiment [4] came to 100%.
Consider `CCC(=O)NCCc1ccc(F)c(OC)c1`, for which, in experiment [1], the Efficacy amounted to 100%. Further, the EC50 in experiment [2] is 85.1 nM. Further, the inhibition result in experiment [3] was “inactive”.
The corresponding values for `COc1ccc(F)c(C(C)(C)CNC(C)=O)c1` are 100%, 182 nM and “inactive”.
As to `COc1ccc(F)c(CNC(C)=O)c1`, the Efficacy in experiment [1] amounted to 100%. Further, the concentration for a half-maximal effect (EC50) in experiment [2] is 1950 nM. Further, the inhibition result in experiment [3] was “inactive”.
For the compound `CCC(=O)NCCc1cc(OC)ccc1F`, the Efficacy in experiment [1] stood at 100%. The EC50 in experiment [2] is 794 nM. The inhibition result in experiment [3] was “inactive”.
On to `CCC(=O)NCC(C)(C)c1ccc(OC)c(F)c1`, for which the Efficacy in experiment [1] was found to be 100%. For the same compound, the EC50 in experiment [2] is 93.3 nM. Moreover, the inhibition result in experiment [3] was “inactive”.
As to `COc1cc(CNC(C)=O)ccc1F`, the Efficacy in experiment [1] worked out at 83%. Further, in experiment [2], the concentration giving a half-maximal response (EC50) is 2090 nM. The inhibition entry in experiment [3] is “inactive”.
`COc1ccc(CCCNC(C)=O)cc1F`: the Efficacy in experiment [1] came out at 79%. The EC50 in experiment [2] is 1820 nM. In experiment [3], the inhibition result was “inactive”.
`CCC(=O)NCc1ccc(OC)c(F)c1`: the inhibition in experiment [4] amounted to 24%. Further, the Efficacy in experiment [1] is 51%. In addition, the EC50 in experiment [2] is 1050 nM.
`CCCC(=O)NCc1cc(OC)ccc1F`: the inhibition in experiment [4] came to 44%. The Efficacy in experiment [1] was 43%. For the same compound, the EC50 in experiment [2] was 1350 nM.
Turning to `COc1cc(CCNC(C)=O)ccc1F`, in experiment [1], the Efficacy was found to be 100%. For the same compound, in experiment [2], the concentration for a half-maximal effect (EC50) was 275 nM. The inhibition result in experiment [3] was “inactive”.
Regarding `CCC(=O)NCCCc1ccc(OC)c(F)c1`, the inhibition in experiment [4] amounted to 8%. In addition, the Efficacy in experiment [1] worked out at 78%. In addition, in experiment [2], the EC50 was 871 nM.
With `CCCC(=O)NCc1ccc(OC)c(F)c1`, the inhibition in experiment [4] is 37%. In experiment [1], the Efficacy was 57%. The concentration for a half-maximal effect (EC50) in experiment [2] was 661 nM.
For `CCC(=O)NCCCc1ccc(F)c(OC)c1`, the Efficacy in experiment [1] turned out to be 89%. Further, the half-maximal effective concentration (EC50) in experiment [2] was 1.1 nM. Moreover, the inhibition result in experiment [3] is “inactive”.
For `COc1ccc(F)c(CCNC(C)=O)c1`, the Efficacy in experiment [1] turned out to be 100%. For the same compound, the concentration for a half-maximal effect (EC50) in experiment [2] was 2450 nM. In addition, the inhibition entry in experiment [3] was “inactive”.
For the compound `CCCC(=O)NCc1ccc(F)c(OC)c1`, the Efficacy in experiment [1] turned out to be 75%. The EC50 in experiment [2] was 2510 nM. The inhibition entry in experiment [3] is “inactive”.
Regarding `COc1cc(CCCNC(C)=O)ccc1F`, the Efficacy in experiment [1] turned out to be 92%. In experiment [2], the EC50 is 3.89 nM. In experiment [3], the inhibition entry was “inactive”.
The matching figures for `CCC(=O)NCc1ccc(F)c(OC)c1`: 86%, 2880 nM and “inactive”.
As to `CCC(=O)NCC(C)(C)c1ccc(F)c(OC)c1`, the Efficacy in experiment [1] turned out to be 100%. Moreover, the concentration for a half-maximal effect (EC50) in experiment [2] is 0.537 nM. Besides, the inhibition entry in experiment [3] was “inactive”.
The corresponding values for `COc1ccc(C(C)(C)CNC(C)=O)cc1F` are 100%, 81.3 nM and “inactive”.
Consider `CCCC(=O)NCCCc1ccc(OC)c(F)c1`, for which the inhibition in experiment [4] came to 19%. Moreover, the Efficacy in experiment [1] stood at 73%. Moreover, the concentration for a half-maximal effect (EC50) in experiment [2] was 417 nM.
Regarding `CCC(=O)NCCCc1cc(OC)ccc1F`, the Efficacy in experiment [1] was determined as 100%. The EC50 in experiment [2] is 3.72 nM. In addition, the inhibition result in experiment [3] was “inactive”.
The corresponding values for `CCC(=O)NCC(C)(C)c1cc(OC)ccc1F` are 100%, 269 nM and “inactive”.
Take `COc1ccc2[nH]cc(CCNC(C)=O)c2c1` [MELATONIN]: the EC50 in experiment [2] was 0.123 nM.
Regarding `CCCC(=O)NCCc1ccc(OC)c(F)c1`, in experiment [4], the inhibition was 48%. The Efficacy in experiment [1] was found to be 52%. Moreover, in experiment [2], the 50% effective concentration (EC50) was 1200 nM.
As for `CCCC(=O)NCCc1ccc(F)c(OC)c1`, the Efficacy in experiment [1] stood at 100%. Besides, the half-maximal effective concentration (EC50) in experiment [2] was 66.1 nM. For the same compound, the inhibition entry in experiment [3] is “inactive”.
With `CCCC(=O)NCC(C)(C)c1ccc(OC)c(F)c1`, the Efficacy in experiment [1] was found to be 100%. Also, in experiment [2], the half-maximal effective concentration (EC50) was 79.4 nM. In experiment [3], the inhibition result was “inactive”.
Turning to `CCCC(=O)NCCCc1ccc(F)c(OC)c1`, in experiment [1], the Efficacy was 89%. In experiment [2], the concentration giving a half-maximal response (EC50) is 0.891 nM. Besides, the inhibition entry in experiment [3] was “inactive”.
Consider `COc1ccc(F)c(CCCNC(C)=O)c1`, for which the Efficacy in experiment [1] amounted to 100%. Also, the EC50 in experiment [2] was 20.4 nM. In experiment [3], the inhibition entry is “inactive”.
In the case of `CCC(=O)NCCc1ccc(OC)c(F)c1`, the Efficacy in experiment [1] turned out to be 80%. In experiment [2], the EC50 is 1350 nM. Besides, in experiment [3], the inhibition entry was “inactive”.
The corresponding values for `CCCC(=O)NCCc1cc(OC)ccc1F` are 100%, 251 nM and “inactive”.
In the case of `COc1cc(C(C)(C)CNC(C)=O)ccc1F`, the Efficacy in experiment [1] stood at 100%. Also, the EC50 in experiment [2] was 1.82 nM. In addition, the inhibition result in experiment [3] is “inactive”.
The matching figures for `CCCC(=O)NCC(C)(C)c1ccc(F)c(OC)c1`: 100%, 0.0229 nM and “inactive”.
As for `COc1ccc(CCNC(C)=O)cc1F`, in experiment [1], the Efficacy worked out at 80%. Besides, in experiment [2], the EC50 was 2400 nM. In experiment [3], the inhibition result is “inactive”.
For the compound `CCC(=O)NCc1cc(OC)ccc1F`, the inhibition in experiment [4] stood at 23%. Besides, the Efficacy in experiment [1] is 69%. Moreover, in experiment [2], the EC50 was 2400 nM.
Take `CCCC(=O)NCCCc1cc(OC)ccc1F`: the Efficacy in experiment [1] was 100%. Further, the EC50 in experiment [2] was 9.55 nM. Further, the inhibition entry in experiment [3] is “inactive”.
The matching figures for `CCCC(=O)NCC(C)(C)c1cc(OC)ccc1F`: 100%, 97.7 nM and “inactive”.
As to `CCCC(=O)NC(C)Cc1ccc(F)c(OC)c1` (stereo not drawn), in experiment [1], the Efficacy was 89%. In experiment [2], the 50% effective concentration (EC50) was 105 nM. Also, the inhibition result in experiment [3] is “inactive”.
